Source: ChEMBL document CHEMBL4406921, “Discovery of Axelopran (TD-1211): A Peripherally Restricted μ-Opioid Receptor Antagonist” (ACS Med Chem Lett, 2019)

Molecular target: Delta-type opioid receptor (Homo sapiens, UniProt P41143)
Test: Displacement of [3H]-DPN from recombinant human delta opioid receptor expressed in CHO-K1 cell membranes by radioligand binding assay
Settings: not given
Outline: (§1)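 Membranes from CHO-K1 cells stably transfected with human recombinant μ or δ receptor, or guinea pig κ receptor; competition with [3H]-DPN radioligand; affinity reported as pKi.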

Chain of Delta-type opioid receptor (P41143 whole entry): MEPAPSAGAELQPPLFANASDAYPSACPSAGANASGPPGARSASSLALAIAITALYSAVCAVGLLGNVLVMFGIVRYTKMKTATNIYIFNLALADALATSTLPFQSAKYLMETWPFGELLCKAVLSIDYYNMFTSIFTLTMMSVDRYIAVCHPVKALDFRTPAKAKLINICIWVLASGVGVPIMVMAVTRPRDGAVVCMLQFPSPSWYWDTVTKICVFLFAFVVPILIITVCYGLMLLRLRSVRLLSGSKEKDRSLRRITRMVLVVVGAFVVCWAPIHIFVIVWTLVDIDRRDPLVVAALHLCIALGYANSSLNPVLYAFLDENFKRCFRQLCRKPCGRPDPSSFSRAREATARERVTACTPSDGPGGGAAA

Structure (SMILES) | Ki [nM]
CS(=O)(=O)N(CCN1[C@@H]2CC[C@H]1C[C@@H](c1cccc(C(N)=O)c1)C2)CC1CCCCC1 | 7.94
CN(C)S(=O)(=O)N(CCN1[C@@H]2CC[C@H]1C[C@@H](c1cccc(C(N)=O)c1)C2)CC1CCCCC1 | 2
C[C@H]1CN(CCC(=O)O)CC[C@@]1(C)c1cccc(O)c1 | 3160

Molecular target: Kappa-type opioid receptor (Cavia porcellus, UniProt P41144)
Test: Displacement of [3H]-DPN from guinea pig kappa opioid receptor expressed in CHO-K1 cell membranes by radioligand binding assay
Settings: not given
Outline: as §1

Chain of Kappa-type opioid receptor (P41144 whole entry): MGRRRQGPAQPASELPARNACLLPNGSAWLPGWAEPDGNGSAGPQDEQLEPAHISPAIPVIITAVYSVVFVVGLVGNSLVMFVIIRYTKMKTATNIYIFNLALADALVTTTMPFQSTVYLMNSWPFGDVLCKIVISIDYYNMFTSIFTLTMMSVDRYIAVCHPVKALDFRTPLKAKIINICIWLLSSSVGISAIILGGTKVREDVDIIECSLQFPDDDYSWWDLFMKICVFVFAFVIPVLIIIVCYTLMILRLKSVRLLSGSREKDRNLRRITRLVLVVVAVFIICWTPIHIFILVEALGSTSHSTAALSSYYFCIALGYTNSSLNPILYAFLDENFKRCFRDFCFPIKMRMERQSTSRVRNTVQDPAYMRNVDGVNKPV

Structure (SMILES) | Ki [nM]
CS(=O)(=O)N(CCN1[C@@H]2CC[C@H]1C[C@@H](c1cccc(C(N)=O)c1)C2)CC1CCCCC1 | 0.794
CN(C)S(=O)(=O)N(CCN1[C@@H]2CC[C@H]1C[C@@H](c1cccc(C(N)=O)c1)C2)CC1CCCCC1 | 0.2

System: not listed separately
Test: Permeability coefficient, Kp in human Caco2 cells
Assay type: ADME, cell-based
Settings: Caco-2, read-out: Kp

Structure (SMILES) | Papp [×10⁻⁶ cm/s]
C[C@H]1CN(CCC(=O)O)CC[C@@]1(C)c1cccc(O)c1 | < 1

System: not listed separately
Test: Half life in rat liver microsomes at 3 uM
Assay type: ADME, Microsome
Settings: not given

Structure (SMILES) | half-life at 3 µM [min]
CS(=O)(=O)N(CCN1[C@@H]2CC[C@H]1C[C@@H](c1cccc(C(N)=O)c1)C2)CC1CCCCC1 | 13
CN(C)S(=O)(=O)N(CCN1[C@@H]2CC[C@H]1C[C@@H](c1cccc(C(N)=O)c1)C2)CC1CCCCC1 | 8
C[C@H]1CN(CCC(=O)O)CC[C@@]1(C)c1cccc(O)c1 | > 90

Molecular target: T1, Mu-type opioid receptor (Homo sapiens, UniProt P35372)
Test: Antagonist activity at human recombinant mu opioid receptor expressed in CHO-K1 cell membranes assessed as intrinsic activity at 10 pM to 20 uM incubated for 30 mins in presence of Eu-GTP by DELFIA GTP binding assay relative to DAMGO
Settings: not given

T1 sequence (P35372 whole entry): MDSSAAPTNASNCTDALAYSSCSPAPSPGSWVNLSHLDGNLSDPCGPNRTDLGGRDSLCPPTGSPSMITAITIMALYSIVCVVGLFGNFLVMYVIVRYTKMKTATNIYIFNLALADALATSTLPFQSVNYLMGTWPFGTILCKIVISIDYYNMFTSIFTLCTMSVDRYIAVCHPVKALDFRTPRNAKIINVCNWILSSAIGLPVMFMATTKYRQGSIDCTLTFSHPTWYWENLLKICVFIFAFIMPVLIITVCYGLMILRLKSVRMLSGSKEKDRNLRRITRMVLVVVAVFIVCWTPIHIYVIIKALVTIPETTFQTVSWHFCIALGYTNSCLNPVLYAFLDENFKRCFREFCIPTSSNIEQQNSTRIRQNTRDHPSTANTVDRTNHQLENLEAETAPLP

Structure (SMILES) | Intrinsic activity [%]
CS(=O)(=O)N(CCN1[C@@H]2CC[C@H]1C[C@@H](c1cccc(C(N)=O)c1)C2)CC1CCCCC1 | 1
CN(C)S(=O)(=O)N(CCN1[C@@H]2CC[C@H]1C[C@@H](c1cccc(C(N)=O)c1)C2)CC1CCCCC1 | 0
C[C@H]1CN(CCC(=O)O)CC[C@@]1(C)c1cccc(O)c1 | 4

System: not listed separately
Test: Half life in human liver microsomes at 3 uM
Assay type: ADME, Microsome
Settings: not given

Structure (SMILES) | half-life at 3 µM [min]
CS(=O)(=O)N(CCN1[C@@H]2CC[C@H]1C[C@@H](c1cccc(C(N)=O)c1)C2)CC1CCCCC1 | 19
CN(C)S(=O)(=O)N(CCN1[C@@H]2CC[C@H]1C[C@@H](c1cccc(C(N)=O)c1)C2)CC1CCCCC1 | 9

Molecular target: T1, Mu-type opioid receptor
Test: Displacement of [3H]-DPN from recombinant human mu opioid receptor expressed in CHO-K1 cell membranes by radioligand binding assay
Settings: not given
Outline: as §1

Structure (SMILES) | Ki [nM]
CS(=O)(=O)N(CCN1[C@@H]2CC[C@H]1C[C@@H](c1cccc(C(N)=O)c1)C2)CC1CCCCC1 | 0.251
CN(C)S(=O)(=O)N(CCN1[C@@H]2CC[C@H]1C[C@@H](c1cccc(C(N)=O)c1)C2)CC1CCCCC1 | 0.2
C[C@H]1CN(CCC(=O)O)CC[C@@]1(C)c1cccc(O)c1 | 631

System: not listed separately
Test: Half life in dog liver microsomes at 3 uM
Assay type: ADME, Canis lupus familiaris, Microsome
Settings: not given

Structure (SMILES) | half-life at 3 µM [min]
CS(=O)(=O)N(CCN1[C@@H]2CC[C@H]1C[C@@H](c1cccc(C(N)=O)c1)C2)CC1CCCCC1 | 2
CN(C)S(=O)(=O)N(CCN1[C@@H]2CC[C@H]1C[C@@H](c1cccc(C(N)=O)c1)C2)CC1CCCCC1 | 5
